Data from paper PMC9420430 (Current Research in Immunology, 2022).
Where two headings read alike, the source gives them in different places. Each block holds one molecule with its values, some of them ahead of it.

Assays:
[1] = biological target: T1, HLA-A*02:01 (Homo sapiens, UniProt P04439, D140Y/D185E/D98H/E176V/E277Q/G131W/G231S/I119V/I121R/I166T/I218V/L300P/L318F/N151K/N90K/P208A/P217A/Q86G/Q94H/R138H/R169H/T345S); assay type: binding; conditions: for peptide exchange (in words): NA9 for NV9-FITC on A2, 25 °C
[2] = system: A2/NA9; assay: Thermal stability by nanoscale differential scanning fluorimetry, A2/NA9; set-up: species or system human; conditions: for destabilization of A2 complex (in words): ethanediol, 20% DMSO, Table S5
Procedure, shortened: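 Refolded, SEC-purified HLA-A2/peptide complex, 4 µM in citrate-phosphate buffer pH 7.6 (187.3 mM Na₂HPO₄, 6.35 mM citric acid). Mixed 1:1 with solvent or dipeptide at 2x test concentration in the same buffer, giving 2 µM complex. nanoDSF in capillaries: ex 280 nm, em 330 and 350 nm, ramp 1.0 °C/min from 15 or 20 °C to 80 °C.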

[3] = biological target: T1, HLA-A*02:01; assay type: binding
[4] = biological target: HLA-A*24:02 (Homo sapiens, UniProt P04439, D101N/D140Y/D185E/E176V/E190D/F33S/G103R/G107R/I119L/I121M/I306V/K335N/L105A/L180Q/L300P/N151K/N90K/Q86E/Q94H/R106L/R138H/R89G/T104I/T345S/V100E/W191G/Y123F); assay type: binding; conditions: pre-bound TLn9, ethanol vs 10 mM GF, 25 °C
Procedure, shortened: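 Complex (300 nM final) preincubated 15 min with the test compound or 10 mM dipeptide in 50 mM HEPES, 150 mM NaCl, pH 7.5. FITC-labeled incoming peptide added at 100 nM final. Exchange followed in real time by fluorescence anisotropy (ex 494 nm, em 517 nm) at 25 °C.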

[5] = system: β2m; assay: Thermal stability by nanoscale differential scanning fluorimetry, β2m; set-up: species or system human
[6] = biological target: H-2K^b (Mus musculus, UniProt P01901); assay type: binding, murine; conditions: pre-bound FAPGNYPAL
[7] = biological target: HLA-B*07:02 (Homo sapiens, UniProt P01889); assay type: binding; conditions: pre-bound APGIRDHESA
[8] = system: A2/IV9; assay: Thermal stability by nanoscale differential scanning fluorimetry, A2/IV9; set-up: species or system human; conditions: no reagent
[9] = biological target: disulfide-stabilized HLA-A*02:01 (Y84C/A139C) (Homo sapiens, UniProt P04439, D140Y/D185E/D98H/E176V/E277Q/G131W/G231S/I119V/I121R/I166T/I218V/L300P/L318F/N151K/N90K/P208A/P217A/Q86G/Q94H/R138H/R169H/T345S/A163C/Y108C); assay type: binding
[10] = biological target: disulfide-stabilized HLA-A*02:01 (Y84C/A139C) / beta-2 microglobulin, peptide-free (human); assay: fluorescence polarisation
[11] = system: A2/NV9; assay: Thermal stability by nanoscale differential scanning fluorimetry, A2/NV9; set-up: species or system human; conditions: no reagent

Molecule: CCCO [1-propanol]
- peptide exchange (in words) [1]: ineffective

Molecule: CCC(C)O (stereo not shown) [2-butanol]
- peptide exchange (in words) [1]: ineffective

Molecule: C[S+](C)[O-] [DMSO, Dimethylsulfoxide]
- destabilization of A2 complex (in words) [2]: destabilizes to an extent similar to 10% ethanol

Molecule: OCCO [EDO, 1,2-Ethanediol]
- destabilization of A2 complex (in words) [2]: destabilizes A2 only slightly
- peptide exchange (in words) [1]: enhanced exchange only to a minor extent

Molecule: ILKEPVHGV [IV9]
- Tm of complex compared to β2m alone (in words) [8]: not significantly different from those of β2m alone

Molecule: NLVPMVATV [NV9]
- Tm of complex compared to β2m alone (in words) [11]: not significantly different from those of β2m alone

The next lines start with results.

- peptide exchange (in words) [3]: considerably less than that of 10 mM GM
- peptide exchange (in words) [4]: dramatically superior to the dipeptide
- ΔTm ([2]; A2/NA9, 20% ethanol vs no reagent): −16.7 °C
- Tm ([5]; 20% solvent, β2m alone, citrate-phosphate buffer pH 7.6, 1.0 °C/min): 45 °C
- ΔTm ([5]; β2m, 20% solvent vs no reagent): −20.5 °C
- peptide exchange (in words) [6]: also catalyzes exchange
- lower endpoint anisotropy with temperature increase (in words) ([1]; 20% ethanol, 25, 32, 37 °C, less A2 available to bind the incoming peptide): especially dramatic
- peptide exchange (in words) [7]: also catalyzes exchange
Molecule: CCO [EtOH, Ethanol]
- peptide exchange (in words) [1]: 10% ethanol showed an acceleration similar to the dipeptide

- peptide exchange (in words) [1]: 20% methanol was only slightly slower
Molecule: CO [MeOH, Methanol]

- acceleration of dissociation by 20% ethanol [9]: about six-fold
Molecule: NLVPKTAMRAVATA [NA9-TAM]

- fold acceleration of dissociation by 20% ethanol (against no ethanol) [10]: 6 fold
Molecule: NLVPK_(TAMRA)VATA (peptide)
